Results taken from ChEMBL document CHEMBL4130608, “Isolation, Derivative Synthesis, and Structure-Activity Relationships of Antiparasitic Bromopyrrole Alkaloids from the Marine Sponge Tedania brasiliensis” (J Nat Prod, 2018).
≈ marks a conversion by molar mass, not a printed value.

Key:
Leishmania amazonensis [1] = assay: Antileishmanial activity against Leishmania amazonensis MHOM/BR/1973/M2269 promastigotes after 24 hrs by MTT assay; assay type: functional, organism-based; conditions: MHOM/BR/1973/M2269, 24 h
In short: (§1)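 Promastigotes (L. amazonensis, L. infantum; 26 °C, M199 with 20% heat-inactivated FBS, hemin, adenine, L-glutamine, plus 5% human urine for L. infantum) or T. cruzi Y epimastigotes (LIT with hemin, 10% FCS, 28 °C). Exposed to a series of concentrations for 24 h. Viability read by MTT. EC50 from sigmoidal fit of concentration–response. Triplicates, repeated two or three times.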

Trypanosoma cruzi = assay: Antitrypanosomal activity against Trypanosoma cruzi Y epimastigotes after 24 hrs by MTT assay; assay type: functional, organism-based; in short: as §1
Plasmodium falciparum [2] = assay: Antiplasmodial activity against drug-sensitive blood stage Plasmodium falciparum 3D7 by SYBR green 1 staining based fluorescence assay; assay type: functional, organism-based
In short: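 Sorbitol-synchronized ring-stage 3D7 exposed to a range of concentrations (samples in 0.05% DMSO), in triplicate. Then lysed with Tris/EDTA/saponin/Triton buffer containing SYBR Green I (1:20000) for 30 min. IC50 from curve fitting against untreated growth.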

Leishmania infantum = assay: Antileishmanial activity against Leishmania infantum MHOM/BR/1972/LD promastigotes after 24 hrs by MTT assay; assay type: functional, organism-based; in short: as §1
[3] = Selectivity index, ratio of MDL50 for human HepG2 cells to IC50 for drug-sensitive blood stage Plasmodium falciparum 3D7; assay type: toxicity; conditions: HepG2 cells versus blood stage Plasmodium falciparum 3D7, read-out: Selectivity Index
[4] = Cytotoxicity against human HepG2 cells after 24 hrs by MTT assay; assay type: cell-based; conditions: read-out: MDL50
In short: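 HepG2 cells grown in RPMI-1640 with 10% FBS, seeded at 5 × 10^3 cells/well and allowed to adhere for 18 h. Exposed to 1,000–1 μg/mL for 24 h at 37 °C, 5% CO2. MTT (5 mg/mL stock) added for 3 h, formazan dissolved in DMSO, absorbance read at 570 and 630 nm. Viability expressed as % of untreated control after background subtraction.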

Plasmodium falciparum [5] = assay: Antiplasmodial activity against chloroquine/pyrimethamine-resistant Plasmodium falciparum K1 assessed as reduction in [3H]hypoxanthine incorporation pretreated for 48 hrs followed by [3H]hypoxanthine addition measured after 24 hrs by liquid scintillation counting method; assay type: functional, organism-based
Leishmania amazonensis [6] = assay: Antileishmanial activity against Leishmania amazonensis amastigotes infected in BALB/c mouse BMDM assessed as reduction in intracellular amastigotes at 25 uM after 24 hrs by microscopic analysis relative to control; assay type: functional; set-up: scale not given: the % may be the effect or the level left
In short: (§2)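 BALB/c bone marrow macrophages infected with stationary-phase L. amazonensis promastigotes (MOI 10) for 1 h, then washed and held 24 h at 33 °C, 5% CO2. Treated with 6.125, 25, 50 or 100 μM for 24 h at 33 °C. Cells MeOH-fixed and stained. Amastigotes counted in 300 cells per coverslip on triplicate coverslips. Expressed as % reduction versus untreated infected cells. Two independent experiments.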

BMDM = assay: Cytotoxicity against BALB/c mouse BMDM after 24 hrs by MTT assay; assay type: cell-based
In short: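 Differentiated BALB/c female mouse bone marrow macrophages incubated at 37 °C with increasing concentrations for 24 h. Viability read by MTT and CC50 calculated.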

Leishmania amazonensis [7] = assay: Antileishmanial activity against Leishmania amazonensis amastigotes infected in BALB/c mouse BMDM assessed as reduction in intracellular amastigotes at 100 uM after 24 hrs by microscopic analysis relative to control; assay type: functional; set-up: scale not given: the % may be the effect or the level left; in short: as §2
Leishmania amazonensis [8] = assay: Antileishmanial activity against Leishmania amazonensis amastigotes infected in BALB/c mouse BMDM assessed as reduction in intracellular amastigotes at 50 uM after 24 hrs by microscopic analysis relative to control; assay type: functional; set-up: scale not given: the % may be the effect or the level left; in short: as §2
Leishmania amazonensis [9] = assay: Antileishmanial activity against Leishmania amazonensis amastigotes infected in BALB/c mouse BMDM assessed as reduction in intracellular amastigotes at 6.125 uM after 24 hrs by microscopic analysis relative to control; assay type: functional; set-up: scale not given: the % may be the effect or the level left; in short: as §2
Leishmania amazonensis [10] = assay: Antileishmanial activity against Leishmania amazonensis amastigotes infected in BALB/c mouse BMDM assessed as reduction in intracellular amastigotes after 24 hrs by microscopic analysis; assay type: functional, organism-based; in short: as §2

Row | SMILES | EC50 (Leishmania amazonensis [1]) [µM] | EC50 (Trypanosoma cruzi) [µM] | IC50 (Plasmodium falciparum [2]) [µM] | EC50 (Leishmania infantum) [µM] | further results
1 | O=C(NCCCCCCCCNC(=O)c1cc(Br)c(Br)[nH]1)c1cc(Br)c(Br)[nH]1 | > 100 | > 100 | > 10 | > 100 | 
2 | O=C(NCCCCCCNCCCCCCNC(=O)c1cc(Br)c(Br)[nH]1)c1cc(Br)c(Br)[nH]1 | > 100 | > 100 | 2 | > 100 | selectivity ratio [3]: 101; CC50 at 24 h [4]: 263 µM
3 | Cc1cccc(C(=O)NCCCCNCCCNC(=O)c2cccc(C)n2)n1 | > 100 | > 100 | > 10 | > 100 | 
4 | O=C(NCCCCNCCCNC(=O)c1ccc[nH]1)c1ccc[nH]1 | > 100 | > 100 | > 10 | > 100 | 
5 | NC1NC(=O)/C(=C2/CCNC(=O)c3[nH]cc(Br)c32)N1 (centres undefined) [SPONGIACIDIN B] |  |  |  |  | IC50 (Plasmodium falciparum [5]): 1.09 µg/mL (≈ 3.34 µM)
6 | O=C(NCCCCNCCCNC(=O)c1cc(Cl)c(Cl)[nH]1)c1cc(Cl)c(Cl)[nH]1 | > 100 | > 100 | > 10 | > 100 | 
7 | O=C(NCCCCNCCCNC(=O)c1cccc(Cl)n1)c1cccc(Cl)n1 | > 100 | > 100 | > 10 | > 100 | 
8 | CN(CCCCNC(=O)c1cc(Br)c(Br)[nH]1)CCCNC(=O)c1cc(Br)c(Br)[nH]1 | > 100 | > 100 | 4 | > 100 | selectivity ratio [3]: 35; CC50 at 24 h [4]: 160 µM
9 | O=C(NCCCCNCCCNC(=O)c1ccc(Br)s1)c1ccc(Br)s1 | 76 | > 100 | > 10 | 20 | Activity (Leishmania amazonensis [6]): 41.5%; CC50 (BMDM): > 100 µM; Activity (Leishmania amazonensis [7]): 79.5%; Activity (Leishmania amazonensis [8]): 58.8%; Activity (Leishmania amazonensis [9]): 46.4%; Activity (Leishmania amazonensis [10]): Dose-dependent effect
10 | O=C(NCCCCCNC(=O)c1ccc[nH]1)c1ccc[nH]1 | > 100 | > 50 | > 10 | > 100 | 
11 | Cc1ccc(C(=O)NCCCCNCCCNC(=O)c2ccc(C)s2)s1 | > 100 | > 100 | > 10 | > 100 | 
12 | O=C(NCCCCNCCCNC(=O)c1nc2ccccc2[nH]1)c1nc2ccccc2[nH]1 | > 100 | > 100 | > 10 | > 100 | 
13 | O=C(NCCCCNCCCNC(=O)c1ccc(F)[nH]1)c1ccc(F)[nH]1 | > 100 | > 100 | > 10 | > 100 | 
